# Screens as filed in PubChem BioAssay.
# The list is not random: actives were taken first. Their share in the collection is about 1.3%.
# S100A4 inh HTS: inhibitors of S100A4-myosin IIA peptide binding, primary screen, biochemical, fluorescence polarization, TAMRA-MyoIIA peptide. Protein S100-A4 (Homo sapiens), P26447. inhibition, % at 10.7 µM. 0.14% of 360,000 active;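 active = mean inhibition of at least 70% across replicates, with every replicate also reaching that level; inconclusive = mean inhibition reaches 70% but some replicates fall short; inactive = mean inhibition below 70%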
# Target sequence (P26447 whole entry, looked up): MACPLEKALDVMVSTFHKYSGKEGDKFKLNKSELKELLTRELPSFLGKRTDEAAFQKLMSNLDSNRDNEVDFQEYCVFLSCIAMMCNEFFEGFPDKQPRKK
#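 Assay system: human S100A4 monomer with TAMRA-labelled myosin IIA peptide / Buffer or medium: Calcium-containing HEPES buffer, pH 7.2 / Reagent: TAMRA-labelled myosin IIA heavy-chain peptide probe, 5 nM / Compound: one dose per compound / Timing: polarization read 5 min after assay mix addition, stable 5–60 min / Benchmarks: neutral control DMSO, positive control TFP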
# Xi reactivation: activators of inactive X chromosome reactivation, primary screen, imaging, XiGFP fibroblasts, GFP high-content imaging, set 2 | activation, % at 7.58 µM | XiGFP mouse fibroblasts, % GFP-positive cells imaging, 3 d; cells co-treated with 5-aza-dC sensitizer; scaled so ellipticine positive control = 100% | 0.055% of 360,000 active;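 active = mean normalized replicate activation at least 10% and every replicate at or above 10%; inconclusive = only one of the two criteria met; inactive = mean below 10% and not all replicates reach 10%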
#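 Assay system – SV40-immortalized XiGFP fibroblast cells, line 68-5-11 · Buffer or medium – DMEM supplemented with 5-aza-dC as sensitizing agent · Dosing – one concentration, pinned · Benchmarks – positive control ellipticine, 6 µM final · Times – 3 days compound exposure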
# RAD52 anneal inh: RAD52 DNA annealing inhibitors, primary screen, biochemical, FRET, single point, set 2; 0.46% of 360,000 active; recombinant RAD52 DNA annealing, FRET fluorescence; AID 651710, 2012; inhibition, % at 18.7 µM;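 active = every replicate showing at least 50% inhibition; inconclusive = mean inhibition at least 50% but not in every replicate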
# RAD54 inh: inhibitors of human RAD54 branch migration, primary screen, biochemical, fluorescence, single point | 0.14% of 360,000 active | AID 602329, 2012 | inhibition, % at 10.4 µM | DNA repair and recombination protein RAD54-like (Homo sapiens), Q92698 | RAD54 Holliday junction branch migration, FAM/BHQ fluorescence;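 active = mean normalized replicate activity at least 40 and at least half of replicates scoring 40 or more; inconclusive = only one of the two criteria met; inactive = mean below 40 and under half of replicates reaching 40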;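 also: inhibitors cause a drop in the FAM fluorescence signal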
# CASP6 VEID inh: human caspase-6 inhibitors, primary screen, biochemical, VEID-R110 fluorescence, single point, set 2 | inhibition, % at 12.5 µM | 0.53% of 350,000 active | P55212 | purified caspase-6, Z-VEID-R110 cleavage fluorescence;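 active = mean inhibition across replicates at least about 35%, with every replicate also reaching that limit, limit read from the data; inconclusive = only one of the two criteria met; inactive = neither criterion met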
# MLL AF4-AF9 inh: inhibitors of AF4 peptide binding to AF9, primary screen, biochemical, AlphaScreen, biotin-AF4 peptide, FLAG-AF9, single point | 0.47% of 350,000 active | Protein AF-9 (Homo sapiens), P42568 | inhibition, % at 10 µM;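 active = every replicate reaching a set inhibition limit, whatever the replicate mean, cut at about 25% in these data; inconclusive = mean inhibition reaches that limit but some replicates miss it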
# Target sequence (P42568 whole entry, looked up): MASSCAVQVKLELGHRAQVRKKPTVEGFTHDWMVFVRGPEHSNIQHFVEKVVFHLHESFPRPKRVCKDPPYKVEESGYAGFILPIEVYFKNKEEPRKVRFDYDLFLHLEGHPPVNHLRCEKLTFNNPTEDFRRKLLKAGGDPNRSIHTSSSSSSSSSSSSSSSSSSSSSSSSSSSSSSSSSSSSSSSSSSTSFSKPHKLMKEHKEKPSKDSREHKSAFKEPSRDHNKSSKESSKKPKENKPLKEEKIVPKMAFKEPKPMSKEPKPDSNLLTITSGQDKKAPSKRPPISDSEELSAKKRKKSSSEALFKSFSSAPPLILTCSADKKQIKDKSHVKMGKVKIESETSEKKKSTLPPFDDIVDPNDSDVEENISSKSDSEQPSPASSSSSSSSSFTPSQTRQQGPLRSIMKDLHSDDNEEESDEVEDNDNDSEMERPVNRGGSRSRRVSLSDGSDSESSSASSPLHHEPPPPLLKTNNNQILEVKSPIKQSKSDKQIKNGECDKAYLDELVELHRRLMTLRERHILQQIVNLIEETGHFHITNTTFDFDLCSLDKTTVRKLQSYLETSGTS
# AlphaScreen intf: AlphaScreen signal interference counter-screen, dose response, artefact control, biochemical, cherry-picked samples, luminescence; shares compounds with MLL AF4-AF9 inh; AC50, µM (top dose mostly 12 µM); 45% of 530 active; AID 720494, 2013; cut-off not given, nearly all actives have AC50 up to about 14 µM
# RAD52 DNA ctr: DNA-binding compounds via dye displacement, dose response, artefact control for RAD52 inhibitor project, biochemical, fluorescence polarization, cherry-pick. shares compounds with RAD52 anneal inh. Salmon sperm DNA/acridine orange FP displacement. AC50, µM. 8% of 1,000 active. AID 652128, 2013;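 active = fitted half-maximal concentration for signal loss at or below twice the highest dose tested, in every separate run, actives reach about 64 µM in these data; inconclusive = runs disagree, or flat partial signal loss, or poor fit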
# Hits are given with their value; . = inactive; ? = inconclusive; / = no result shown; ! = a repeat was not active.
SMILES,S100A4 inh HTS,Xi reactivation,RAD52 anneal inh,RAD54 inh,CASP6 VEID inh,MLL AF4-AF9 inh,AlphaScreen intf,others
CC1CCN(CC(=O)Nc2ccc(N3CCCCCC3)cc2)CC1,.,.,75.0,/,.,52.9,11.5µM,RAD52 DNA ctr=.
CC(=O)NC[C@H]1[C@@H](c2ccc(-c3cccc(F)c3)cc2)[C@@H](CO)N1C(C)=O,.,.,.,.,.,.,/,
COc1ccccc1NC(=O)Nc1nc(C(N)Cc2ccccc2)cs1 (stereo not given),.,.,.,.,.,.,/,
Nc1[nH]n(-c2ccccc2)c(=O)c1N=Nc1ccc2c(c1)OCCO2,.,.,.,.,.,39.3,.,
COc1cc(OC)c2c(c1C(CCN1CCOCC1)c1ccc(N(C)C)cc1)OC(=O)CC2c1ccc(N(C)C)cc1 (stereo not given),.,.,.,.,.,65.3,13.3µM,
COc1ccc(OCC(=O)OCC(=O)N2CC(=O)Nc3ccccc32)cc1,.,.,.,.,.,.,/,
Oc1ccccc1C=NCCN=Cc1ccccc1O,.,/,.,/,.,.,/,
CC(O)CNc1ccc(-c2n[nH]c(=O)c3ccccc23)cc1[N+](=O)[O-] (stereo not given),.,.,.,.,.,.,/,
Oc1ccccc1C=NCCCCCCN=Cc1ccccc1O,.,.,58.7,.,.,39.1,.,RAD52 DNA ctr=.
O=C(C[C@H]1CC[C@@H]2[C@H](COC[C@@H](O)CN2S(=O)(=O)c2ccccc2)O1)NCC1CCCCC1,.,/,93.9,.,.,39.3,.,
CN=c1scc(-c2ccc(OC)cc2)n1/N=C(\C)c1cccnc1,.,.,.,/,.,48.2,11.4µM,
OCCN1CCN(CCCN2c3ccccc3Sc3ccc(Cl)cc32)CC1,.,.,102.3,.,.,39.8,.,RAD52 DNA ctr=.
c1cc2c3c(cccc3c1)NC(c1ccc3c(c1)OCO3)N2,.,.,.,.,.,33.8,.,
S=C(NN=C(c1ccccc1)c1ccccn1)N(Cc1ccccn1)Cc1ccccn1,.,.,.,/,.,53.2,7.98µM,
COc1cc(OC)c2c(-c3ccccc3)cc(=O)oc2c1C(CCN1CCOCC1)c1ccc(N(C)C)cc1 (stereo not given),.,.,.,.,.,38.5,.,
CN(C)CC/C=C1/c2ccc(F)cc2Sc2ccc(Cl)cc21,.,.,61.7,.,.,36.3,.,RAD52 DNA ctr=.
CCOC(=O)C1CCN(C2=C(NS(=O)(=O)c3ccc(Cl)cc3)C(=O)c3ccccc3C2=O)CC1,?,.,.,/,.,29.5,.,
Cc1ccc2nc(-c3ccc(NC(=S)NC4CC(C)(C)NC(C)(C)C4)cc3)sc2c1,.,.,94.9,.,.,44.8,.,RAD52 DNA ctr=.
COCC#Cc1ccc([C@H]2[C@H]3CN(C(=O)CN(C)C)CCCCN3[C@H]2CO)cc1,.,.,.,.,.,.,/,
CN(C)CCCN1c2ccccc2Sc2ccc(Cl)cc21,.,.,100.8,.,.,38.8!,.,RAD52 DNA ctr=.
C[C@@H](NC(=O)C[C@@H]1CC[C@H]2[C@@H](COc3ccc(NC(=O)C4CCOCC4)cc3C(=O)N2C)O1)c1ccccc1,/,.,/,/,/,.,/,
Cc1cccc(Nc2cc(C)c3c(O)cccc3n2)c1C,.,.,.,.,.,28.2,.,
COc1ccc(NCc2nn(CC(=O)c3ccc(Br)cc3)c3[n+]2CCCCC3)cc1,.,.,.,/,.,30.1,.,
FC(F)Oc1ccc(NC(=S)NCc2ccccc2)cc1,.,.,.,/,.,.,/,
Cn1c(SCC(=O)OCc2ccccc2)nnc1-c1ccco1,/,/,/,.,/,/,/,
SMILES,S100A4 inh HTS,Xi reactivation,RAD52 anneal inh,RAD54 inh,CASP6 VEID inh,MLL AF4-AF9 inh,AlphaScreen intf,others
CC1CCN(C2=C(NS(=O)(=O)c3ccc(Br)cc3)C(=O)c3ccccc3C2=O)CC1,.,.,.,.,.,50.0,.,
O=C(Cc1ccccn1)NCC[C@@H]1CC[C@@H](NC(=O)Nc2ccccc2)[C@H](CO)O1,.,.,.,.,.,.,/,
CN(C)CC/C=C1\c2ccc(F)cc2Sc2cc(F)c(Cl)cc21,.,.,71.3,.,.,46.4,.,RAD52 DNA ctr=.
CC(C)NC(=O)N1[C@H](C(=O)N2CCC(Cc3ccccc3)CC2)[C@@H](CO)[C@@H]2Cn3c(cccc3=O)[C@@H]21,.,.,.,.,.,.,/,
CCC(=O)N[C@@H]1CC[C@@H](CC(=O)NCc2cc(F)cc(F)c2)O[C@@H]1CO,.,.,.,.,.,.,/,
CCc1ccc(-c2nc(CSCC(=O)N3CCN(c4ncccn4)CC3)c(C)o2)cc1,.,.,.,.,.,.,.,
C[C@H](NC(=O)C[C@@H]1C[C@H]2c3cc(NC(=O)Nc4ccc(C(F)(F)F)cc4)ccc3O[C@H]2[C@H](CO)O1)c1ccccc1,.,.,.,.,.,.,/,
COc1ccc(CN(C)C[C@@H]2OCCCC[C@@H](C)Oc3ccc(NC(=O)Cc4ccccc4)cc3C(=O)N([C@@H](C)CO)C[C@@H]2C)cc1,/,.,/,.,/,/,/,
O=C1CN(S(=O)(=O)c2ccccc2)C[C@@H]2[C@H](c3ccc(C#Cc4ccccc4)cc3)[C@H](CO)N12,.,.,.,/,.,.,/,
COc1cc(OC)c2c(-c3ccccc3)cc(=O)oc2c1C(CCN1CCCCC1)c1ccc2c(c1)OCO2 (stereo not given),.,.,.,.,.,36.1,.,
Oc1c(C(Nc2cccc(C(F)(F)F)c2)c2ccncc2)ccc2cccnc12 (stereo not given),.,.,.,/,.,33.4,4.76µM,
Oc1ccccc1/C=N/N1CCN(c2ccccn2)CC1,.,.,.,/,.,.,/,
CC(=NNC(=S)N1CCN(C2CCCCCC2)CC1)c1ccccn1,.,.,.,/,.,45.6,1.18µM,
COc1cc(OC)c2c(-c3ccccc3)cc(=O)oc2c1C(CCN1CCCCC1)c1ccc(N(C)C)cc1 (stereo not given),/,/,/,.,/,/,/,
Oc1ccccc1C=NCCN1CCN(CCN=Cc2ccccc2O)C1c1ccccc1O (stereo not given),.,.,65.9,.,.,30.4,.,RAD52 DNA ctr=.
COc1ccc(N2CCN(CCCNC(=O)CCC(=O)N3CCOc4ccc(Cl)cc43)CC2)cc1,.,.,.,.,.,38.4,12µM,
CN1C(=O)c2cc(NC(=O)c3cnccn3)ccc2OC[C@H]2O[C@H](CC(=O)NCC3CC3)CC[C@@H]21,/,.,/,/,/,/,/,
